Reference: ChEMBL document CHEMBL1134358, “Cyclic ketone inhibitors of the cysteine protease cathepsin K” (J Med Chem, 2001)

Legend:
Cathepsin S = Cathepsin S (Homo sapiens, UniProt P25774); assay: Inhibition of human Cathepsin S; conditions: read-out: Ki app
In short: (§1)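 Fluorogenic AMC-substrate assay in 100 mM acetate, 20 mM cysteine, 5 mM EDTA, pH 5.5, with 10% final DMSO. […] Apparent Ki values were determined.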

Procathepsin L = Procathepsin L (Homo sapiens, UniProt P07711); assay: Inhibition of human Cathepsin L; conditions: read-out: Ki app
Chain of Procathepsin L (P07711 whole entry): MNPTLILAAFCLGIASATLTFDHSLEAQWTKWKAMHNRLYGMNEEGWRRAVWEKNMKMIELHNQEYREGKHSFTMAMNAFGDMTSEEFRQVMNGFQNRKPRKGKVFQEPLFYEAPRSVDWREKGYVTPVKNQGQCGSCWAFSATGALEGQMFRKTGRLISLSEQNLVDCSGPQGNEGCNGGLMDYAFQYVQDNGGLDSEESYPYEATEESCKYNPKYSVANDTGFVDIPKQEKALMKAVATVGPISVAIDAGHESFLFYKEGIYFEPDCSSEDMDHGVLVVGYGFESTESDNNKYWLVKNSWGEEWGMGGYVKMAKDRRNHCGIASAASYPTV

Cathepsin K [1] = biological target: T1, Cathepsin K (Homo sapiens, UniProt P43235); assay: In vitro inhibition of human Cathepsin K.; conditions: read-out: Ki app
T1 sequence (P43235 whole entry): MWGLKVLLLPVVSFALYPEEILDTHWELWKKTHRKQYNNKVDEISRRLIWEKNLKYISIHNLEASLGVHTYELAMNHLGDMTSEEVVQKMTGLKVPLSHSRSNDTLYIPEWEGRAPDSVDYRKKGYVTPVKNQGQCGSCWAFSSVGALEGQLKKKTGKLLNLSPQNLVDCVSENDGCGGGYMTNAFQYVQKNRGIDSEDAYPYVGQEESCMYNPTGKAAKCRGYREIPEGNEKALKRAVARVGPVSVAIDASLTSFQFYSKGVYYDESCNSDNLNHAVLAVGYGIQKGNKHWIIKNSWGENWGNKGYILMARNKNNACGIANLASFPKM

Cathepsin B = Cathepsin B (Homo sapiens, UniProt P07858); assay: Inhibitory activity tested against human Cathepsin B; conditions: read-out: Ki app; in short: as §1
[2] = biological target: T2, Cathepsin K (Homo sapiens) (UniProt P43235); assay: (§2) Inhibitory activity tested against human Cathepsin K
T2 sequence (whole entry): T1 sequence (P43235 whole entry)

Cathepsin K [3] = biological target: T1, Cathepsin K; assay: as §2

Chain of Cathepsin S (P25774 whole entry): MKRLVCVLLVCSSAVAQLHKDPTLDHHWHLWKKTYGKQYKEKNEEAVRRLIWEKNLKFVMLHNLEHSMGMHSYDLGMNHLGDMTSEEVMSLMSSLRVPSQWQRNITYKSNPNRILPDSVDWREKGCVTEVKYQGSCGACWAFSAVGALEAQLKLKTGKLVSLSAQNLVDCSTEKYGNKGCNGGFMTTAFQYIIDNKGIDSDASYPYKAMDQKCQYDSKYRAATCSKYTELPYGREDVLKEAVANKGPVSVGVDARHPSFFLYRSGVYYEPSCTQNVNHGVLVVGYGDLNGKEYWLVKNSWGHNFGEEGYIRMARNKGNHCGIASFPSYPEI

| Ki (Cathepsin S) [nM] | Ki (Procathepsin L) [nM] | Ki (Cathepsin K [1]) [nM] | Ki (Cathepsin B) [nM] | K inact/I [2] [M⁻¹ s⁻¹] | Ki (Cathepsin K [3]) [nM] | SMILES |
| --- | --- | --- | --- | --- | --- | --- |
| > 10000 | > 10000 | > 10000 | > 10000 | – | – | CC(C)C[C@H](NC(=O)OCc1ccccc1)C(=O)NC1CCCCC1=O (stereo not given in full) |
| – | – | – | – | 4100 | – | CCCOC[C@@H](O)[C@H](CC(C)C)NC(=O)[C@H](CC(C)C)NC(=O)OCc1ccccc1 |
| > 10000 | > 10000 | > 10000 | > 10000 | – | – | CC(C)C[C@H](NC(=O)OCc1ccccc1)C(=O)NC1CCCC1=O (stereo not given in full) |
| – | – | 0.6 | – | – | – | CC(C)C[C@H](NC(=O)OCc1ccccc1)C(=O)NC1CN(C(=O)[C@H](CC(C)C)N(C)C(=O)OCc2ccccc2)CC1=O (stereo not given in full) |
| > 1000 | > 1000 | > 1000 | – | – | – | CC(C)C[C@H](NC(=O)OCc1ccccc1)C(=O)NC1CCOCC1O (stereo not given in full) |
| 90 | – | – | – | – | – | CC(C)C[C@H](NC(=O)OCc1ccccc1)C(=O)NC1CN(C(=O)[C@H](CC(C)C)NC(=O)OCc2ccccc2)CC1=O (stereo not given in full) |
| 8 | – | – | – | – | – | CC(C)C[C@H](NC(=O)OCc1ccccc1)C(=O)NC1CCN(C(=O)[C@H](CC(C)C)NC(=O)OCc2ccccc2)CC1=O (stereo not given in full) |
| 290 | 400 | 77 | 7300 | – | – | CN[C@@H](CC(C)C)C(=O)N1CC(=O)[C@@H](NC(=O)[C@H](CC(C)C)NC(=O)OCc2ccccc2)C1 |
| – | – | – | – | – | 11 | CC(C)C[C@H](NC(=O)c1cc2ccccc2s1)C(=O)NC1CCOCC1=O (stereo not given in full) |
| 51 | – | 180 | 2600 | – | – | CC(C)C[C@@H](C(=O)NC1CN(C(=O)[C@H](CC(C)C)N(C)C(=O)OCc2ccccc2)CC1=O)N(C)C(=O)OCc1ccccc1 (stereo not given in full) |
| 480 | 580 | 250 | – | – | – | CC(=O)N1CC(=O)C(NC(=O)[C@H](CC(C)C)NC(=O)OCc2ccccc2)C1 (stereo not given in full) |
| 310 | 2600 | – | > 10000 | – | – | CC(C)C[C@H](NC(=O)OCc1ccccc1)C(=O)NC1COCC1=O (stereo not given in full) |
| – | – | 1.6 | 46 | – | – | CC(C)C[C@@H](CN1CC(=O)C(NC(=O)[C@H](CC(C)C)NC(=O)c2ccc3cccnc3c2)C1)NC(=O)OCc1ccccc1 (stereo not given in full) |
| – | – | – | > 1000 | – | – | COCC(=O)[C@H](C)NC(=O)[C@H](CC(C)C)NC(=O)OCc1ccccc1 |
| 1100 | 250 | – | 7800 | – | – | CC(C)C[C@H](NC(=O)c1ccc2ccccc2n1)C(=O)NC1COCC1=O (stereo not given in full) |
| – | – | 1.9 | – | – | – | CC(C)C[C@H](NC(=O)OCc1ccccc1)C(=O)NC1CCN(C(=O)[C@H](CC(C)C)N(C)C(=O)OCc2ccccc2)CC1=O (stereo not given in full) |
| – | – | – | – | – | 80 | COCC(=O)[C@H](CC(C)C)NC(=O)[C@H](CC(C)C)NC(=O)OCc1ccccc1 |
| – | – | 230 | – | – | – | CC(=O)N1CCC(NC(=O)[C@H](CC(C)C)NC(=O)OCc2ccccc2)C(=O)C1 (stereo not given in full) |
| > 1000 | > 1000 | > 1000 | – | – | – | CC(C)C[C@H](NC(=O)OCc1ccccc1)C(=O)NC1COCC1O (stereo not given in full) |
| 530 | – | 150 | > 10000 | – | – | CC(C)C[C@H](NC(=O)OCc1ccccc1)C(=O)NC1CCOCC1=O (stereo not given in full) |
| – | – | – | – | – | 560 | CC(C)C[C@H](NC(=O)c1cc2ccccc2s1)C(=O)NC1COCCC1=O (stereo not given in full) |
